Values after ≈ are worked out from the molar mass of the structure shown. Active and inactive are the calls of the source. The calls are words filed in the database; no cut-off is given here.
What was measured:
[1] = target: T1, Glucose-dependent insulinotropic receptor (Homo sapiens, UniProt Q8TDV5); experiment: (§1) Agonist activity at human GPR119 expressed in HEK293 cells assessed as increase in cAMP level after 30 mins by LANCE assay; type: functional, cell-based
T1 sequence (Q8TDV5 whole entry): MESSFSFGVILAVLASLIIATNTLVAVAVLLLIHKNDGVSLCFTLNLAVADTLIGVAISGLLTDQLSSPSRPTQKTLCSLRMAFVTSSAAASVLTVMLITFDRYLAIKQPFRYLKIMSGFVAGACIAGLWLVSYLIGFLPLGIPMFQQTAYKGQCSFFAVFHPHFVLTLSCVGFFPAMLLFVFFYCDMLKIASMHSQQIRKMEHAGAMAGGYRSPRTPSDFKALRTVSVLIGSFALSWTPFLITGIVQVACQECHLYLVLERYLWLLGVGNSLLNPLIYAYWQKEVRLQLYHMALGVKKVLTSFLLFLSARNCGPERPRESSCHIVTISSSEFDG

[2] = target: T2, Glucose-dependent insulinotropic receptor (Homo sapiens) (UniProt Q8TDV5); experiment: as §1; type: functional, cell-based
T2 sequence (whole entry): T1 sequence (Q8TDV5 whole entry)

[3] = target: T3, Glucose-dependent insulinotropic receptor (Mus musculus) (UniProt Q7TQP3); experiment: (§2) Agonist activity at mouse GPR119 assessed as increase in cAMP level; type: functional
T3 sequence (whole entry): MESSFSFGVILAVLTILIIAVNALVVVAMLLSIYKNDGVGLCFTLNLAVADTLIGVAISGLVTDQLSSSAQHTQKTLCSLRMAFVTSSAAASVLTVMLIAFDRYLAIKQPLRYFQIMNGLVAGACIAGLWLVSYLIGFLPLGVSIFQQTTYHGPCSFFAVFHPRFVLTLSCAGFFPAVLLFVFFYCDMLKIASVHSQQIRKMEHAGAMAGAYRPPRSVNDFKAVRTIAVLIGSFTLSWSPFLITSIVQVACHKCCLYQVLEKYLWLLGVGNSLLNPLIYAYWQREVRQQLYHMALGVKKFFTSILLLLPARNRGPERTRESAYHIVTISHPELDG

[4] = target: T4, Glucose-dependent insulinotropic receptor (Mus musculus, UniProt Q7TQP3); experiment: as §2; type: functional
T4 sequence (Q7TQP3 whole entry): T3 sequence (whole entry)

Mus musculus [5] = experiment: Glucose lowering effect in C57Bl/6NCrl mouse assessed as reduction in glucose level at 3 mg/kg, po administered via gavage pretreated for 30 mins followed by glucose-challenge measured after 20 mins by OGTT relative to control; type: functional; parameters: scale not given: the % may be the effect or the level left
How it was run: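 Overnight-fasted mice got compound or vehicle orally at 3 to 10 mg/kg. Glucose (3 g/kg po) was given 30 min post-dose. Blood glucose was read by hand-held glucometer before dosing, before glucose and 20 min after glucose. Glucose lowering (%) = [(1 − 20 min glucose of treated / 20 min glucose of vehicle) × 100].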

[6] = Protein binding in mouse plasma at 10 uM; type: ADME, cell-free; settings: read-out: PPB (converted)
[7] = Protein binding in human plasma at 10 uM; type: ADME, cell-free; settings: read-out: PPB (converted)
[8] = Solubility of the compound at pH 7.4; type: physicochemical; settings: buffer
Rattus norvegicus = experiment: Antidiabetic activity in Sprague-Dawley rat assessed as reduction in glucose excursion at 1 mg/kg, po pretreated followed by glucose challenge measured after 10 to 30 mins by OGTT; type: functional, organism-based
How it was run: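 Sprague-Dawley rats underwent an oral glucose tolerance test with glucose excursion measured. Sitagliptin was dosed at 1 mpk and agonist at 3 mpk, alone or co-administered.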

Mus musculus [9] = experiment: Antidiabetic activity in C57Bl/6NCrl mouse assessed as increase in plasma GLP1 (7 to 36) amide levels at 3 mg/kg, po administered via gavage pretreated followed by glucose-challenge measured after 10 mins; type: functional, organism-based

| Compound | EC50 [1] | %max [2] | %max [3] | EC50 [4] | fraction unbound at 10 µM [6] | fraction unbound at 10 µM [7] | solubility [8] | Activity (Mus musculus [5]) | Activity (Rattus norvegicus) | Activity (Mus musculus [9]) |
| --- | --- | --- | --- | --- | --- | --- | --- | --- | --- | --- |
| CC1(OC(=O)N2[C@H]3CC[C@H]2CC(Oc2ncnc(Nc4ccc(C#N)cc4Cl)c2F)C3)CC1 (stereo partly specified) | 0.0035 µM | 79% | 42% | 0.067 µM | – | – | – | 17% | – | – |
| Cc1c(Nc2ccc(C#N)cc2Cl)ncnc1OC1C[C@@H]2CC[C@@H](C1)N2S(=O)(=O)C1CC1 (stereo partly specified) | – | – | – | – | 0.007 | 0.001 | 0.17 µM (≈ 0.0806 µg/mL) | – | – | – |
| CC1(OC(=O)N2C[C@H]3COC[C@@H](C2)[C@@H]3Oc2ncnc(Nc3ccccc3F)c2F)CC1 | 0.006 µM | 78% | 76% | 0.025 µM | – | – | – | 21% | – | – |
| N[C@@H](CC(=O)N1CCn2c(nnc2C(F)(F)F)C1)Cc1cc(F)c(F)cc1F | – | – | – | – | – | – | – | – | Active | Active |
| CC1(OC(=O)N2CC3COCC(C2)C3Oc2ncnc(Nc3ccc(F)cc3F)c2F)CC1 (stereo unspecified) | 0.015 µM | 94% | 73% | 0.044 µM | – | – | – | 27% | – | – |
| CC1(OC(=O)N2[C@H]3CC[C@H]2CC(Oc2ncnc(Nc4ccc(C#N)cc4Cl)c2F)C3)CCC1 (stereo partly specified) | 0.0051 µM | 77% | 18% | 0.042 µM | – | – | – | inactive | – | – |
| CC(C)COC(=O)N1[C@H]2CC[C@H]1CC(Oc1ncnc(Nc3ccc(C#N)cc3Cl)c1F)C2 (stereo partly specified) | 0.0026 µM | 81% | 44% | 0.021 µM | – | – | – | inactive | – | – |
| CC1(OC(=O)N2CC3COCC(C2)C3Oc2ncnc(Oc3ccccc3F)c2F)CC1 (stereo unspecified) | 0.026 µM | 114% | 136% | 0.075 µM | – | – | – | 20% | – | – |

More lines, in order of falling EC50 [1], values ahead:

| EC50 [1] | %max [2] | %max [3] | EC50 [4] | fraction unbound at 10 µM [6] | fraction unbound at 10 µM [7] | solubility [8] | Compound | Activity (Mus musculus [5]) | Activity (Rattus norvegicus) | Activity (Mus musculus [9]) |
| --- | --- | --- | --- | --- | --- | --- | --- | --- | --- | --- |
| 0.212 µM | 56% | 100% | 0.248 µM | – | – | – | N#Cc1ccc(Oc2ncnc(OC3C4COCC3CN(c3ncc(F)cn3)C4)c2C2CC2)c(Cl)c1 (stereo unspecified) | – | – | – |
| 0.188 µM | 41% | 46% | 0.516 µM | – | – | – | CC1(COC(=O)N2CC3COCC(C2)C3Oc2ncnc(Nc3ccc(C#N)cc3Cl)c2F)COC1 (stereo unspecified) | – | – | – |
| 0.097 µM | 73% | 79% | 0.000427 µM | 0.081 | 0.145 | 17 µM (≈ 9.12 µg/mL) | COc1c(Nc2ccc(S(C)(=O)=O)cc2F)ncnc1OC1C[C@@H]2COC[C@@H](C1)N2C(=O)OC1(C)CC1 (stereo partly specified) | – | – | – |
| 0.049 µM | 62% | 70% | 0.312 µM | – | – | – | COCC1(OC(=O)N2CC3COCC(C2)C3Oc2ncnc(Nc3ccc(C#N)cc3F)c2F)CC1 (stereo unspecified) | – | – | – |
| 0.019 µM | 73% | 83% | 0.278 µM | – | – | – | CC1(OC(=O)N2CC3COCC(C2)C3Oc2ncnc(Nc3ccc(-n4cncn4)cc3F)c2F)CC1 (stereo unspecified) | 27% | – | – |
| 0.017 µM | 63% | 84% | 0.058 µM | – | – | – | CC1(OC(=O)N2CC3COCC(C2)C3Oc2ncnc(Nc3cccnc3Cl)c2F)CC1 (stereo unspecified) | 26% | – | – |
| 0.013 µM | 78% | 108% | 0.113 µM | – | – | – | CC1(OC(=O)N2C[C@H]3COC[C@@H](C2)[C@@H]3Oc2ncnc(Nc3c(F)cccc3F)c2F)CC1 | 31% | – | – |
| 0.01 µM | 59% | 88% | 0.06 µM | – | – | – | CC1(OC(=O)N2CC3COCC(C2)C3Oc2ncnc(Nc3ccc(C#N)cc3Cl)c2F)CCC1 (stereo unspecified) | – | – | – |
| 0.01 µM | 51% | 60% | 0.06 µM | – | – | – | N#Cc1ccc(Nc2ncnc(OC3C4COCC3CN(C(=O)OC3CCC3)C4)c2F)c(Cl)c1 (stereo unspecified) | – | – | – |
| 0.008 µM | 87% | 29% | 0.046 µM | – | – | – | CC(C)OC(=O)N1[C@H]2CC[C@H]1CC(Oc1ncnc(Nc3ccc(C#N)cc3Cl)c1F)C2 (stereo partly specified) | inactive | – | – |
| 0.006 µM | 89% | 90% | 0.043 µM | – | – | – | CCC1(OC(=O)N2CC3COCC(C2)C3Oc2ncnc(Nc3ccc(C#N)cc3F)c2F)CC1 (stereo unspecified) | – | – | – |
